ChEMBL document CHEMBL5724801, “EUbOPEN Chemogenomics Library - Multiplex” (2024)
“And” between values parts separate entries of the source, which are not always exact repeats. Identical values can stand only once.

Test system: U2OS
Assay: Multiplex assay against U2OS
Assay type: toxicity, cell-based
Conditions: human
Outline: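 Hoechst33342, BioTracker Green Microtubule Cytoskeleton Dye, MitoTracker Red and Annexin V Alexa Fluor 680 were added to live cells at seeding, and imaging on a CQ1 microscope at 37°C and 5% CO2 followed compound addition. Gating by CellPathfinder machine learning separated cells into Hoechst high-intensity objects or normal cells, then normal cells into healthy, pyknosed or fragmented nuclei, then pyknosed cells into mitotic or apoptotic. Per cents of healthy-nucleus cells are reported for the tubulin, mitochondrial-mass and membrane-permeability phenotypes.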

[1] = 12 h, 1 µM, compound concentration 1 uM
[2] = 12 h, 10 µM, compound concentration 10 uM
[3] = 24 h, 1 µM, compound concentration 1 uM
[4] = 24 h, 10 µM, compound concentration 10 uM
[5] = 48 h, 1 µM, compound concentration 1 uM
[6] = 48 h, 10 µM, compound concentration 10 uM

## CCOC(=O)c1c(/C(C#N)=C\N)c2ccc(Cl)c(Cl)c2n1C
[1]
  Population Apoptotic (%): 47.83% and 43.48%
  Population Fragmented Nuclei (%): 0.85% and 4.7%
  Population Healthy Nuclei (%): 89.38% and 79.87%
  Population Hoechst High Intensity Objects (%): 0%
  Population Membrane Permeable-Phenotype (%): 1.19% and 0.84%
  Population Mitochondria Different-Phenotype (%): 0% and 5.88%
  Population Mitotic Cells (%): 52.17% and 56.52%
  Population Normal (%): 100%
  Population Pyknosed Nuclei (%): 9.77% and 15.44%
  Population Tubulin-Different-Phenotype (%): 0.95% and 0.84%
[2]
  Population Apoptotic (%): 43.9% and 26.67%
  Population Healthy Nuclei (%): 86.92% and 80.49%
  Population Hoechst High Intensity Objects (%): 0%
  Population Membrane Permeable-Phenotype (%): 0% and 3.64%
  Population Mitochondria Different-Phenotype (%): 0% and 2.42%
  Population Mitotic Cells (%): 56.1% and 73.33%
  Population Normal (%): 100%
  Population Pyknosed Nuclei (%): 11.17% and 7.32%
  Population Tubulin-Different-Phenotype (%): 0.31% and 0%
  Total Cell Count: 367 and 205
[3]
  Population Apoptotic (%): 38.46% and 52.38%
  Population Fragmented Nuclei (%): 0.82% and 3.3%
  Population Healthy Nuclei (%): 90.7% and 85.16%
  Population Hoechst High Intensity Objects (%): 0%
  Population Membrane Permeable-Phenotype (%): 0.9% and 3.87%
  Population Mitochondria Different-Phenotype (%): 0% and 2.58%
  Population Mitotic Cells (%): 61.54% and 47.62%
  Population Normal (%): 100%
  Population Pyknosed Nuclei (%): 8.48% and 11.54%
  Population Tubulin-Different-Phenotype (%): 1.62% and 1.29%
[4]
  Population Apoptotic (%): 49.09% and 33.33%
  Population Fragmented Nuclei (%): 1.8% and 9.69%
  Population Healthy Nuclei (%): 87.17% and 84.5%
  Population Hoechst High Intensity Objects (%): 0%
  Population Membrane Permeable-Phenotype (%): 0.46% and 1.38%
  Population Mitochondria Different-Phenotype (%): 0% and 1.38%
  Population Mitotic Cells (%): 50.91% and 66.67%
  Population Normal (%): 100%
  Population Pyknosed Nuclei (%): 11.02% and 5.81%
  Population Tubulin-Different-Phenotype (%): 0.92% and 0.46%
  Total Cell Count: 499 and 258
[5]
  Population Apoptotic (%): 46.46% and 70.83%
  Population Fragmented Nuclei (%): 2.55% and 2.93%
  Population Healthy Nuclei (%): 88.73% and 89.25%
  Population Hoechst High Intensity Objects (%): 0%
  Population Membrane Permeable-Phenotype (%): 0.6% and 3.28%
  Population Mitochondria Different-Phenotype (%): 0% and 2.55%
  Population Mitotic Cells (%): 53.54% and 29.17%
  Population Normal (%): 100%
  Population Pyknosed Nuclei (%): 8.71% and 7.82%
  Population Tubulin-Different-Phenotype (%): 0.4% and 1.82%
[6]
  Population Apoptotic (%): 37.84% and 47.83%
  Population Fragmented Nuclei (%): 3.52% and 4.86%
  Population Healthy Nuclei (%): 85.01% and 83.38%
  Population Hoechst High Intensity Objects (%): 0%
  Population Membrane Permeable-Phenotype (%): 1.09% and 0.92%
  Population Mitochondria Different-Phenotype (%): 0% and 1.84%
  Population Mitotic Cells (%): 62.16% and 52.17%
  Population Normal (%): 100%
  Population Pyknosed Nuclei (%): 11.48% and 11.76%
  Population Tubulin-Different-Phenotype (%): 1.09% and 0%
  Total Cell Count: 967 and 391

## Cc1c(C(=O)NCCCN(C)C)sc2ncnc(Nc3ccc(F)cc3OC(C)CF)c12 (stereo unspecified)
[1]
  Population Apoptotic (%): 44.9% and 30.77%
  Population Fragmented Nuclei (%): 1.42% and 2.65%
  Population Healthy Nuclei (%): 84.66% and 80.13%
  Population Hoechst High Intensity Objects (%): 0%
  Population Membrane Permeable-Phenotype (%): 0.67% and 4.13%
  Population Mitochondria Different-Phenotype (%): 0% and 15.7%
  Population Mitotic Cells (%): 55.1% and 69.23%
  Population Normal (%): 100%
  Population Pyknosed Nuclei (%): 13.92% and 17.22%
  Population Tubulin-Different-Phenotype (%): 2.68% and 0%
  Total Cell Count: 352 and 151
[2]
  Population Apoptotic (%): 33.33% and 29.55%
  Population Fragmented Nuclei (%): 6.74% and 4.73%
  Population Healthy Nuclei (%): 69.66% and 65.54%
  Population Hoechst High Intensity Objects (%): 0%
  Population Membrane Permeable-Phenotype (%): 10.97% and 18.56%
  Population Mitotic Cells (%): 66.67% and 70.45%
  Population Normal (%): 100%
  Population Pyknosed Nuclei (%): 23.6% and 29.73%
  Population Tubulin-Different-Phenotype (%): 31.61% and 29.9%
[3]
  Population Apoptotic (%): 56% and 51.85%
  Population Fragmented Nuclei (%): 3.61% and 5.17%
  Population Healthy Nuclei (%): 85.77% and 79.31%
  Population Hoechst High Intensity Objects (%): 0%
  Population Membrane Permeable-Phenotype (%): 1.49% and 4.35%
  Population Mitotic Cells (%): 44% and 48.15%
  Population Normal (%): 100%
  Population Pyknosed Nuclei (%): 10.62% and 15.52%
  Population Tubulin-Different-Phenotype (%): 1.98% and 0%
  Total Cell Count: 471 and 174
[4]
  Population Apoptotic (%): 35% and 38.46%
  Population Fragmented Nuclei (%): 3.34% and 4.57%
  Population Healthy Nuclei (%): 63.26% and 58.29%
  Population Hoechst High Intensity Objects (%): 0%
  Population Membrane Permeable-Phenotype (%): 3.96% and 12.75%
  Population Mitotic Cells (%): 65% and 61.54%
  Population Normal (%): 100%
  Population Pyknosed Nuclei (%): 33.4% and 37.14%
  Population Tubulin-Different-Phenotype (%): 59.08% and 40.2%
  Total Cell Count: 479 and 175
[5]
  Population Apoptotic (%): 48.89% and 51.28%
  Population Fragmented Nuclei (%): 4.16% and 5.07%
  Population Healthy Nuclei (%): 85.73% and 80.8%
  Population Hoechst High Intensity Objects (%): 0%
  Population Membrane Permeable-Phenotype (%): 1.31% and 1.35%
  Population Mitochondria Different-Phenotype (%): 0.13% and 8.52%
  Population Mitotic Cells (%): 51.11% and 48.72%
  Population Normal (%): 100%
  Population Pyknosed Nuclei (%): 10.11% and 14.13%
  Population Tubulin-Different-Phenotype (%): 2.1% and 0.45%
[6]
  Population Apoptotic (%): 53.75% and 63.55%
  Population Fragmented Nuclei (%): 4.47% and 3.47%
  Population Healthy Nuclei (%): 48.42% and 34.68%
  Population Hoechst High Intensity Objects (%): 0.19% and 1.14%
  Population Membrane Permeable-Phenotype (%): 12.31% and 18.33%
  Population Mitotic Cells (%): 46.25% and 36.45%
  Population Normal (%): 99.81% and 98.86%
  Population Pyknosed Nuclei (%): 47.11% and 61.85%
  Population Tubulin-Different-Phenotype (%): 44.62% and 53.33%
